# In the library only some 2.3% were active in any assay of this set; here they are far more common.
# DDE Tn6 FP inh – inhibitors of Tn6 peptide binding to human fibrin DD(E). P02675. Fibrin DD(E) TRITC-Tn6 fluorescence polarization displacement. inhibition, % at 8.3 µM. 370,000 tested, 0.21% active. AID 720509;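 active = inhibition above a per-campaign cutoff: mean of compounds within control limits plus 3 SD, cut at about 15% in these data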;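 note: 0% = median of all compound wells on the plate and 100% = blocking peptide control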
# ADAM17 inh – inhibits human ADAM17; P78536; recombinant ADAM17, EDANS/DABCYL FRET peptide cleavage; inhibition, % at 6.95 µM; 370,000 tested, 0.83% active; AID 720648;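 active = inhibition above the mean of compounds lying between control limits plus 3 SD, set per campaign, cut at about 8.5% in these data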;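 note: 0% = DMSO-only wells as the low control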
# ADAM10 inh – ADAM10 inhibition, QFRET primary screen; O14672; inhibition, % at 7 µM; recombinant ADAM10, EDANS/DABCYL FRET peptide cleavage, 3 h; 370,000 tested, 0.62% active;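 active = inhibition above a per-campaign cutoff equal to the mean of compounds falling between control-based bounds plus 3 SD, cut at about 20% in these data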;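 note: 0% = DMSO wells while the 100% control is not disclosed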
# PLC-beta3 inh – blocks human PLC-beta3 enzyme activity. Purified PLC-beta3, fluorogenic substrate, fluorescence. 370,000 tested, 0.18% active. inhibition, % at 12.2 µM. AID 720704; in the data active = inhibition above about 11%;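 note: 0% = median of compound wells on plate and 100% = full blocker control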
# Tn7 DDE FP – inhibitors of Tn7 peptide binding to human fibrin DD(E); 370,000 tested, 0.13% active; AID 720508; FP displacement of FITC-Tn7 peptide from fibrin DD(E); 0% = median of compound wells per plate; inhibition, % at 8.3 µM;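 active = inhibition above the mean of compounds falling within the control limits plus 3 SD of them, cut at about 14% in these data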;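 note: 0% = plate median of compound wells and 100% = 10 µM Aha-Tn7 peptide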
#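 system = human fibrin DD(E) protein | quantity = DD(E) 2 µM final | medium = Tris/NaCl/CaCl2 buffer, pH 7.8 | also added = labelled Tn7 tracer, 0.1 µM | compound dosing = single point at 8.3 µM | timing = compound with protein 10 min, then 3 h after probe, room temperature | signal = FP measurement | benchmarks = Aha-Tn7 high control | repeats = one replicate per compound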
# PLCg1 inh – blocks human PLC-gamma1 enzyme activity; P19174; 370,000 tested, 0.84% active; inhibition, % at 12.2 µM; purified PLC-gamma1, fluorogenic substrate, fluorescence; AID 720700
# PLCg1 ctr – counter-screen for PLC-beta3 inhibitors: inhibitors of human PLC-gamma1. shares compounds with PLCg1 inh. purified PLC-gamma1, fluorogenic substrate, fluorescence. inhibition, % at 12.3 µM. 3,300 tested, 3.1% active
# PLCbeta3 conf – confirmation of human PLC-beta3 inhibitors. shares compounds with PLCg1 inh. inhibition, % at 12.3 µM. purified PLC-beta3, fluorogenic substrate fluorescence. 3,300 tested, 1% active; in the data active = inhibition above about 11%
# Starred values were filed as active, the others as inactive; i = inactive; · = no result given. Cut-off read from the data, not from the text of the source, unless noted: active = inhibition above about 9.5%; inactive = the rest.
SMILES,DDE Tn6 FP inh,ADAM17 inh,ADAM10 inh,PLC-beta3 inh,Tn7 DDE FP,PLCg1 inh,PLCg1 ctr,PLCbeta3 conf
CC(=O)Nc1ccc(NC(=O)C2CCCN(C(=O)c3ccc(Cl)cc3)C2)cc1 (centres undefined),6,4,9,6,-1,12*,-2,0
C[C@H]1/C=C/CC(=O)N[C@@H](c2ccc3ccccc3c2)[C@@H](C)/C=C/CC(=O)N[C@H]1c1ccc2ccccc2c1,-11,-1,3,-7,4,-1,·,·
CN(C)C(CNC(=O)c1c(F)cccc1Cl)c1ccco1 (centres undefined),5,4,-12,-5,-5,11*,-6,-2
Cc1ccccc1C(=O)N(C)[C@H]1C[C@H]2c3[nH]c4c(-c5ccc6c(c5)OCO6)cccc4c3CCN2C[C@H]1[C@H](C)O,3,2,9,-28,-4,-25,·,·
CN(C)S(=O)(=O)c1cccc(C(=O)NCC(C)(C)CNC(=O)c2cccc(S(=O)(=O)N(C)C)c2)c1,2,3,7,-2,-4,9.9*,8,2
COC(=O)C[C@H]1CC[C@H]2[C@H](COc3ccc(NS(=O)(=O)c4ccccc4C)cc3C(=O)N2C)O1,3,-1,0,1,-12,1,·,·
Cc1ccc(NC(=O)C2CCCN(c3nnc(-n4cccc4)s3)C2)c(C)c1 (centres undefined),8,1,1,-2,-2,3,·,·
COP(=O)(O)C(C)NC(=O)OCc1ccccc1 (centres undefined),7,1,4,-6,-5,4,·,·
O=C(CNCc1ccc(Cl)cc1)Nc1ccc2c(c1)OCCO2,-1,0,-5,1,-1,10*,-6,1
OC(c1ccccc1)(c1ccccc1)C1CCN(CCCNc2ccccc2F)CC1,-2,-1,0,3,2,2,·,·
COc1ccc(CNC(=O)C2CCN(S(=O)(=O)c3cccc4nsnc34)CC2)cc1,10,1,8,-4,-8,11*,-7,-3
CN1CCN(NC(=O)c2ccc(F)cc2)CC1,-8,-3,0,-1,-5,1,·,·
COc1ccc(C(O)c2nc(-c3ccc(F)cc3OC)cs2)cc1 (centres undefined),3,2,7,1,5,1,·,·
O=C(CSc1nc2ncccc2[nH]1)NC1CCCCC1,-4,-2,-1,-2,3,3,·,·
O=C(CSc1nnc(COc2ccccc2)n1Cc1ccco1)Nc1ccc(OCc2ccccc2)cc1,-6,2,3,0,-7,1,·,·
CC(C)(C)N(Cc1cn(Cc2ccccc2)nn1)S(=O)(=O)c1ccc(N2CCCCC2)cc1Br,-4,2,6,-9,1,-5,·,·
COP(=O)(CC(=O)OC(C)(C)C)C(CC(C)C)NC(=O)OCc1ccccc1 (centres undefined),4,-2,0,3,4,-2,·,·
CCn1c(SCC(=O)c2ccc(-c3ccccc3)cc2)nnc1-c1ccccc1OC,-3,5,9,-5,-5,1,·,·
O=C(NCc1ccccc1F)C1CCCN1C(=O)NCc1ccccc1 (centres undefined),1,6,3,13*,5,4,4,-1
Nc1nc(Nc2ccccc2F)nc(NCc2ccco2)c1[N+](=O)[O-],3,5,-2,-6,12,13*,-2,-2
CCNC(=S)NCCN1CCOCC1,5,2,6,12*,-8,9,-5,0
Cc1ccc(CNC(=O)O[C@H]2CC[C@@]34CCCN3C(=O)CCC[C@H]4[C@H]2C)cc1,1,-3,-3,5,6,0,·,·
COC(=O)[C@H](CC(C)C)N1Cc2nnn(CC3CCCCC3)c2-c2ccccc2S1(=O)=O,-1,0,4,4,-5,0,·,·
C=CCn1c(COc2ccc(C)cc2)nnc1SCC(=O)Nc1cc(Cl)cc(Cl)c1,1,5,7,2,-5,1,·,·
COc1ccc(C(CC(=O)N2CCCC2)c2ccc(F)cc2)cc1 (centres undefined),3,6,4,2,0,11*,5,4
SMILES,DDE Tn6 FP inh,ADAM17 inh,ADAM10 inh,PLC-beta3 inh,Tn7 DDE FP,PLCg1 inh,PLCg1 ctr,PLCbeta3 conf
O=C(CN1C(=O)CCSc2ccccc21)Nc1ccc(F)cc1F,-7,1,-2,0,-2,-1,·,·
CN1CCN(NC(=O)c2ccc(Cl)s2)CC1,-11,-7,-5,-11,3,9.8*,-2,3
O=C(CSc1cn(CCNC(=O)c2ccccc2F)c2ccccc12)NCC1CCCO1 (centres undefined),-17,-4,0,-6,-4,1,·,·
O=C1CN(C(=O)c2ccccc2[N+](=O)[O-])C(c2ccccc2)c2cc(Br)ccc2N1 (centres undefined),-2,1,4,-5,7,9.7*,-3,-9
COc1ccc(-n2c(SCC(=O)N(CC(C)C)CC(C)C)nnc2-c2ccncc2)cc1,5,-1,-4,3,1,2,·,·
CCCNC(=O)COC(=O)CCC(=O)c1ccc(F)cc1,-6,1,13,7,-1,9.8*,-2,-7
COc1cccc2c(NCc3ccccc3)nc(-n3c(N)nc4ccccc43)nc12,-9,-4,-9,-1,-1,1,·,·
O=C(NCC(c1ccccc1)c1ccccc1)[C@H](Cc1ccccc1)NC1(C(=O)NC2CCCCC2)CCOCC1,0,5,7,3,0,14*,2,5
C[C@H]1CN([C@@H](C)CO)C(=O)Cc2cc(NS(C)(=O)=O)ccc2O[C@@H]1CN(C)Cc1ccc(Cl)c(Cl)c1,0,7,7,5,2,3,·,·
COC(=O)Cn1nc(-c2ccccc2)c2cccc(C(F)(F)F)c21,-1,-4,-7,2,2,-2,·,·
COc1ccc2c(c1)OC(O)(C(F)F)CC2=O (centres undefined),2,3,3,2,-5,12*,-9,-3
CN1CCN(c2nc3c(c(=O)[nH]c(=O)n3C)n2CC(N)=O)CC1,2,6,8,8,-4,14*,-5,-2
CCOC(=O)C1(C(C)(C)CC)CC(CSc2nc3ccccc3[nH]2)OC1=O (centres undefined),-6,5,9,6,-3,12*,-6,-6
Cc1onc(-c2ccccc2Cl)c1C(=O)N1CCOC12CCCCC2,-6,2,5,11*,1,4,1,4
